Reference: publication PMC6402190 (Clinical and Translational Science, 2017)
Entries after “also recorded” stand apart in the source; their conditions may differ. Where two headings read alike, the source gives them in different places.

Columns and labels:
[1] = format: in vivo, human (healthy women)
[2] = Local tolerability: ultrasound of the arm veins; format: in vivo, human (healthy women)
Method in brief: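 Arm veins were examined by ultrasound in healthy women. In the multiple-dose phase of part B, subjects had once-daily 30-min i.v. infusions of 240 mg test compound or placebo on days 8–14. Scans were done at readmission on day 7 and predose on days 9–14. After the day-14 dose they were repeated at 24, 48 and 72 h and at the final exam.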

[3] = Local tolerability: VAS assessment of pain at infusion site; format: in vivo, human (healthy women)
Method in brief: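 Healthy women, aged 18–45 years, received single i.v. doses of HPβCD-formulated test compound (60-min infusion in 0.9% saline) or placebo. Pain was self-rated on a 100-mm line (0 = no pain, 100 = unbearable). Read-outs were maximum increase from baseline and area under the VAS-time curve.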

[4] = Local tolerability: Visual Infusion Phlebitis; format: in vivo, human (healthy women)
Method in brief: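 The investigator scored the infusion site on the Visual Infusion Phlebitis scale, from 0 (no signs) to 5 (advanced thrombophlebitis). Subjects were healthy women given a single i.v. infusion of test compound or placebo. Scoring was done on day 1 predose after catheter placement, at 0.5, 1, 2, 3, 4, 6, 8, 12, 24, 48 and 72 h postdose, and at the post-trial exam.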

[5] = Safety: treatment emergent adverse events, laboratory, vital signs, ECG; format: in vivo, human (healthy women); conditions: for Dose-dependent AEs or clinically significant findings in safety laboratory values, vital signs, ECG parameters: any of the dose groups
Method in brief: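 Subjects were healthy women, aged 18–45 years, with BMI 18.0–28.0 kg/m². Part A gave single escalating i.v. doses (6 active, 2 placebo per cohort). Part B gave 240 mg i.v. on day 1 and once daily on days 8–14 (8 active, 4 placebo). AEs were categorized by nature, frequency, duration, severity, investigator-assessed causality and dose-dependence. Clinical laboratory, blood pressure, heart rate and 12-lead/Holter ECG were also recorded. Summaries are descriptive.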

[6] = part A, single 120 mg i.v., 30-min infusion, N=6, mean ± SD
[7] = part A, single 240 mg i.v., 30-min infusion, N=6, mean ± SD
[8] = part A, single 480 mg i.v., 60-min infusion, N=6, mean ± SD
[9] = part A, single 720 mg i.v., 60-min infusion, N=6, mean ± SD
[10] = part A, single 960 mg i.v., 60-min infusion, N=6, mean ± SD
[11] = part B, single 240 mg i.v. day 1, 30-min infusion, N=8, mean ± SD
[12] = part A, single dose 120 mg (N=6)
[13] = part A, single dose 120 mg (N=6), listed as letermovir
[14] = part A, single dose 240 mg (N=6)
[15] = part A, single dose 480 mg (N=6)
[16] = part A, single dose 720 mg (N=6)
[17] = part A, single dose 960 mg (N=6)
[18] = part A, single dose, letermovir total (N=30)
[19] = part B, multiple dose 240 mg (No. 5)
[20] = part B, multiple dose 240 mg (No. 6)
[21] = part B, single dose 240 mg (N=8)
[22] = part A, letermovir total (N=30)
[23] = part B, multiple-dose letermovir

AUC(0-inf) ([1]; female, human, plasma, intravenous, 240 mg, AUC0–∞ after a single dose, part B, 240 mg single dose): 27500 ng·h/mL
AUC ([1]; female, human, plasma, intravenous, 240 mg, AUCτ,ss, part B, 240 mg q.d., steady state): 33600 ng·h/mL
Tmax ([1]; female, human, plasma, iv, 120 mg): 0.5 h
Tmax ([1]; female, human, plasma, iv, 240 mg): 0.5 h
Tmax ([1]; female, human, plasma, iv, 480 mg): 1 h
Tmax ([1]; female, human, plasma, iv, 720 mg): 1 h
Tmax ([1]; female, human, plasma, iv, 960 mg): 1 h
AUC0–last/D [1, 6]: 0.11 ± 0.03 µg·h/mL/mg
AUC0–∞/D [1, 6]: 0.11 ± 0.03 µg·h/mL/mg
Cmax/D [1, 6]: 0.06 ± 0.01 µg/mL/mg
AUC0–last/D [1, 7]: 0.14 ± 0.04 µg·h/mL/mg
AUC0–∞/D [1, 7]: 0.14 ± 0.04 µg·h/mL/mg
Cmax/D [1, 7]: 0.07 ± 0.01 µg/mL/mg
AUC0–last/D [1, 8]: 0.22 ± 0.04 µg·h/mL/mg
AUC0–∞/D [1, 8]: 0.22 ± 0.04 µg·h/mL/mg
Cmax/D [1, 8]: 0.06 ± 0.01 µg/mL/mg
AUC0–last/D [1, 9]: 0.23 ± 0.03 µg·h/mL/mg
AUC0–∞/D [1, 9]: 0.23 ± 0.03 µg·h/mL/mg
Cmax/D [1, 9]: 0.05 ± 0.00 µg/mL/mg
AUC0–last/D [1, 10]: 0.26 ± 0.06 µg·h/mL/mg
AUC0–∞/D [1, 10]: 0.26 ± 0.06 µg·h/mL/mg
Cmax/D [1, 10]: 0.06 ± 0.01 µg/mL/mg
Tmax ([1]; part B, 240 mg q.d. i.v. day 14, 30-min infusion, N=5, median (minimum-maximum)): 0.50 (0.50–0.50) h
C0h (pre-dose analyte concentration) ([1]; part B, 240 mg q.d. i.v. day 14, N=5, mean ± SD): 193.2 ± 86.23 ng/mL
AUC0–last/D [1, 11]: 0.12 ± 0.02 µg·h/mL/mg
AUC0–∞/D [1, 11]: 0.13 ± 0.02 µg·h/mL/mg
Cmax/D [1, 11]: 0.06 ± 0.01 µg/mL/mg
Tmax ([1]; part B, single 240 mg i.v. day 1, 30-min infusion, N=8, median (minimum-maximum)): 0.50 (0.50–0.50) h
Increase in exposure on dose-doubling ([1]; single i.v. doses 120–960 mg): threefold
Structure (SMILES): COc1cccc(N2CCN(C3=Nc4c(F)cccc4[C@H](CC(=O)O)N3c3cc(C(F)(F)F)ccc3OC)CC2)c1 [Letermovir]
Dose proportionality of Cmax ([1]; single i.v. doses 120–960 mg): dose‐proportional increase; also recorded: approximately proportionally to the dose
Dose proportionality of total exposure AUC0–∞ (AUC0–last) ([1]; single i.v. doses 120–960 mg): slightly more‐than‐dose‐proportional increase; also recorded: more than dose proportional
Ultrasound finding in infusion site arm ([2]; part A, one subject in letermovir-treated group, at follow-up): NCS abnormal finding
Ultrasound finding in infusion site arm ([2]; part B): no abnormal findings
AUC (increase from baseline) of VAS-time curve, Mean (SD) [3, 12]: 2.74 (6.55) h*mm VAS
AUC (increase from baseline) of VAS-time curve, Median [3, 12]: 0.00 h*mm VAS
AUC (increase from baseline) of VAS-time curve, Range [3, 12]: 0.00–16.10 h*mm VAS
VAS maximum increase from baseline, Mean (SD) [3, 12]: 1.17 (2.40) mm VAS
VAS maximum increase from baseline, Median [3, 12]: 0.00 mm VAS
VAS maximum increase from baseline, Range [3, 12]: 0.00–6.00 mm VAS
AUC (increase from baseline) of VAS-time curve, Mean (SD) [3, 13]: 2.74 h*mm VAS
VAS maximum increase from baseline, Mean (SD) [3, 13]: 1.17 mm VAS
AUC (increase from baseline) of VAS-time curve, Mean (SD) [3, 14]: 0.83 (0.61) h*mm VAS
AUC (increase from baseline) of VAS-time curve, Median [3, 14]: 0.83 h*mm VAS
AUC (increase from baseline) of VAS-time curve, Range [3, 14]: 0.00–1.67 h*mm VAS
VAS maximum increase from baseline, Mean (SD) [3, 14]: 1.17 (0.75) mm VAS
VAS maximum increase from baseline, Median [3, 14]: 1.00 mm VAS
VAS maximum increase from baseline, Range [3, 14]: 0.00–2.00 mm VAS
AUC (increase from baseline) of VAS-time curve, Mean (SD) [3, 15]: 0.24 (0.42) h*mm VAS
AUC (increase from baseline) of VAS-time curve, Median [3, 15]: 0.00 h*mm VAS
AUC (increase from baseline) of VAS-time curve, Range [3, 15]: 0.00–1.02 h*mm VAS
VAS maximum increase from baseline, Mean (SD) [3, 15]: 0.5 (0.84) mm VAS
VAS maximum increase from baseline, Median [3, 15]: 0.00 mm VAS
VAS maximum increase from baseline, Range [3, 15]: 0.00–2.00 mm VAS
AUC (increase from baseline) of VAS-time curve, Mean (SD) [3, 16]: 0.39 (0.95) h*mm VAS
AUC (increase from baseline) of VAS-time curve, Median [3, 16]: 0.00 h*mm VAS
AUC (increase from baseline) of VAS-time curve, Range [3, 16]: 0.00–2.33 h*mm VAS
VAS maximum increase from baseline, Mean (SD) [3, 16]: 0.17 (0.41) mm VAS
VAS maximum increase from baseline, Median [3, 16]: 0.00 mm VAS
VAS maximum increase from baseline, Range [3, 16]: 0.00–1.00 mm VAS
VAS maximum increase from baseline, Mean (SD) ([3]; part A, single dose 720 mg (N=6), listed as letermovir): 0.17 mm VAS
AUC (increase from baseline) of VAS-time curve, Mean (SD) [3, 17]: 0.26 (0.64) h*mm VAS
AUC (increase from baseline) of VAS-time curve, Median [3, 17]: 0.00 h*mm VAS
AUC (increase from baseline) of VAS-time curve, Range [3, 17]: 0.00–1.57 h*mm VAS
VAS maximum increase from baseline, Mean (SD) [3, 17]: 0.67 (1.63) mm VAS
VAS maximum increase from baseline, Median [3, 17]: 0.00 mm VAS
VAS maximum increase from baseline, Range [3, 17]: 0.00–4.00 mm VAS
AUC (increase from baseline) of VAS-time curve, Mean (SD) [3, 18]: 0.89 (2.94) h*mm VAS
AUC (increase from baseline) of VAS-time curve, Median [3, 18]: 0.00 h*mm VAS
AUC (increase from baseline) of VAS-time curve, Range [3, 18]: 0.00–16.10 h*mm VAS
VAS maximum increase from baseline, Mean (SD) [3, 18]: 0.73 (1.36) mm VAS
VAS maximum increase from baseline, Median [3, 18]: 0.00 mm VAS
VAS maximum increase from baseline, Range [3, 18]: 0.00–6.00 mm VAS
VAS maximum increase from baseline, Mean (SD) ([3]; part A, single dose, letermovir total (N=30), listed as letermovir): 0.73 mm VAS
AUC (increase from baseline) of VAS-time curve, Mean (SD) [3, 19]: 24.58 (30.23) h*mm VAS
AUC (increase from baseline) of VAS-time curve, Median [3, 19]: 23.95 h*mm VAS
AUC (increase from baseline) of VAS-time curve, Range [3, 19]: 0.00–74.33 h*mm VAS
VAS maximum increase from baseline, Mean (SD) [3, 20]: 0.83 (0.41) mm VAS
VAS maximum increase from baseline, Median [3, 20]: 1.00 mm VAS
VAS maximum increase from baseline, Range [3, 20]: 0.00–1.00 mm VAS
VAS maximum increase from baseline, Mean (SD) ([3]; part B, multiple dose 240 mg (No. 6), listed as letermovir): 0.83 mm VAS
AUC (increase from baseline) of VAS-time curve, Mean (SD) [3, 21]: 0.00 h*mm VAS
AUC (increase from baseline) of VAS-time curve, Median [3, 21]: 0.00 h*mm VAS
AUC (increase from baseline) of VAS-time curve, Range [3, 21]: 0.00 h*mm VAS
VAS maximum increase from baseline, Mean (SD) [3, 21]: 0.00 mm VAS
VAS maximum increase from baseline, Median [3, 21]: 0.00 mm VAS
VAS maximum increase from baseline, Range [3, 21]: 0.00 mm VAS
VIP score ([4]; part A, one subject of 120 mg group, 4 h postinfusion, scale 0–5): 2
VIP score ([4]; part A, one subject treated with 240 mg, 24 h postinfusion, scale 0–5): 1
VIP score ([4]; part A, same subject of 120 mg group, 72 h postinfusion, scale 0–5): 1
VIP score ([4]; part B, one letermovir-treated subject, predose day 14 until 72 h postdose): 1
VIP score ([4]; part B, throughout the study, all participants except one): 0
Dose-dependent AEs or clinically significant findings in safety laboratory values, vital signs, ECG parameters [5]: No clinically significant findings
Dose-dependent AEs or clinically significant findings in safety laboratory values, vital signs, ECG parameters ([5]; listed as letermovir): No dose‐dependent AEs or clinically significant findings
Subjects with mild or moderate TEAEs ([5]; part A): 17 subjects
TEAE Vessel puncture site hematoma [5, 22]: 2 No. of subjects
TEAE Vessel puncture site pain [5, 22]: 4 No. of subjects
TEAE Vessel puncture site reaction [5, 22]: 2 No. of subjects
Treatment-related AE headache ([5]; part A, single-dose letermovir): 2 subjects
Treatment-related AE nausea ([5]; part A, single-dose letermovir): 2 subjects
Treatment-related AE vomiting ([5]; part A, single-dose letermovir): 2 subjects
Subjects reporting TEAEs ([5]; part A, single-dose letermovir (18/30)): 60%
Subjects reporting AEs possibly or probably related to treatment ([5]; part A, single-dose letermovir (eight subjects)): 26.7%
Subjects with mild or moderate TEAEs ([5]; part B): 6 subjects
Subjects reporting TEAEs ([5]; part B, letermovir (6/8)): 75%
Subjects with treatment-related AEs [5, 23]: five
Treatment-related AE dizziness [5, 23]: 2 subjects
Treatment-related AE headache [5, 23]: 2 subjects
General tolerability ([5]; single doses up to 960 mg and multiple once-daily 240 mg i.v.): generally safe and well tolerated
Discontinuations due to AEs ([5]; throughout the study): no discontinuations due to AEs
